Reference: PubChem BioAssay AID588510 (Broad Institute, 2011)

target: Protein LANA1 (Human herpesvirus 8 type P (isolate GK18)) (UniProt Q9QR71); assay: LANA–nucleosome binding inhibitors, dose response, orthogonal assay, biochemical, ELISA, dry powder samples (AID 588510); conditions: GST-LANA 1-23 binding to nucleosomes, ELISA 450 nm; series mostly up to 50 µM; activity (ratio to control): at the top concentration
In short: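 System: purified nucleosomes plus GST-LANA 1-23 peptide; medium: Milk blocking of wells; times: compound plus GST-LANA 90 min 4 °C, substrate 30 min RT; technique: ELISA absorbance at 450 nm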

Protein LANA1 (Human herpesvirus 8 type P (isolate GK18)), sequence (Q9QR71 whole entry, looked up): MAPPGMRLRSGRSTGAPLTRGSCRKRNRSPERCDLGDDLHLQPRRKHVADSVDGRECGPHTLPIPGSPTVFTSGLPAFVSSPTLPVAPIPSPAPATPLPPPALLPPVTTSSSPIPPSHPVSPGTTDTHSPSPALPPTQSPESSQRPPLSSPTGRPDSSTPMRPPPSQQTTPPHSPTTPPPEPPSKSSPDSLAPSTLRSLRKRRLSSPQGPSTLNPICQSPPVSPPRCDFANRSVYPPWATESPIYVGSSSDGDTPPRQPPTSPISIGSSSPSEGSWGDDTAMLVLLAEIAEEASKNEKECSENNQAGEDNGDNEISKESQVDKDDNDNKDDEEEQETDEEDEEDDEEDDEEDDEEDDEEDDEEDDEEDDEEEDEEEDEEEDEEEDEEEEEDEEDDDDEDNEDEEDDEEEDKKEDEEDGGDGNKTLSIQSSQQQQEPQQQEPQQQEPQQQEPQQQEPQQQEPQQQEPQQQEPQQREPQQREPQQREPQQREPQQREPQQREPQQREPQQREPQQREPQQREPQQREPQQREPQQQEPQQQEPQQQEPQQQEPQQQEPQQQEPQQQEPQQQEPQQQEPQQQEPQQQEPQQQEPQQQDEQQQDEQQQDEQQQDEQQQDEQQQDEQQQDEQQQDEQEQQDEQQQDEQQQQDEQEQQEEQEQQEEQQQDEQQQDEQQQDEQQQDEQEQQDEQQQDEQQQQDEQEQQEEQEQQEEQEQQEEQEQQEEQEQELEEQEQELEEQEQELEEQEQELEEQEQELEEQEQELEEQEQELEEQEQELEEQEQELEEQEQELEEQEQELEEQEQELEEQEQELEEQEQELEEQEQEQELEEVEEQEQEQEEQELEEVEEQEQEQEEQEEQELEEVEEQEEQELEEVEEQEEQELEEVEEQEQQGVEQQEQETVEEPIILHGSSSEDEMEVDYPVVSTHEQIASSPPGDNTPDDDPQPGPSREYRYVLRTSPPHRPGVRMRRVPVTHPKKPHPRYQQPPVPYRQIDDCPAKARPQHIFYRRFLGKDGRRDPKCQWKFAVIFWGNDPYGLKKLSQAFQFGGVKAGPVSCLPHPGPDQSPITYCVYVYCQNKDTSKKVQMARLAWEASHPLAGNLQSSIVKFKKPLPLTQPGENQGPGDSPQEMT

Activity (ratio to control), inactive:
CC(C)(C)C1(C)OC(=O)C(=Cc2ccc(OCC(=O)Nc3ccccc3)cc2)C(=O)O1 (stereo not drawn) 94.4%
COc1ccc2ccccc2c1C(O)c1nccn1C (stereo not drawn) 92.2%
Cc1cc(C)cc(NS(=O)(=O)c2ccc3c(c2)C(C)(C)C(=O)N3C)c1 99.5%
Cc1ccc(Cl)cc1N1CCN(C(=O)C2CCN(S(C)(=O)=O)CC2)CC1 99.1%
CC1Cc2ccccc2N1C(=O)CSc1ncccn1 (stereo not drawn) 140%
COc1ccc(C2C=C(c3ccc(Br)cc3)Nc3nc(NS(C)(=O)=O)nn32)cc1 (stereo not drawn) 99.7%
O=S(=O)(Nc1cc(Cl)ccc1N1CCOCC1)c1ccccc1Cl 105%
Cc1cc(C)c2nc(C(F)(F)F)nc(NCCCN3CCCC3=O)c2c1 95.3%
Clc1ccc(-c2nnc3sc(-c4ccc(Br)o4)nn23)cc1 97.5%
CC(=O)Nc1cccc(N)c1 97.2%
CC(=O)Nc1ccc(-c2cn3ccsc3n2)cc1 127%
Cc1cccc(N2C(=O)c3cccc4c(N(C)CCO)ccc(c34)C2=O)c1 114%
O=C(CCCN1C(=O)c2cccc3cccc(c23)C1=O)N1CCN(c2ccccc2)CC1 130%
